Assay results reported in ChEMBL document CHEMBL1129404, “6-phenyl-1,4-dihydropyridine derivatives as potent and selective A3 adenosine receptor antagonists” (J Med Chem, 1996).
pKi: −log10 of the molar value.

Columns and labels:
[1] = molecular target: Adenosine receptor A2a (Rattus norvegicus) (UniProt P30543); assay: Binding affinity for Adenosine A2A receptor in rat striatal membrane with [3H]-CGS- 21680; format: cell membranes; design: concentration or dose not given beside the values; conditions: Striatum
Adenosine receptor A2a (Rattus norvegicus), sequence (P30543 whole entry): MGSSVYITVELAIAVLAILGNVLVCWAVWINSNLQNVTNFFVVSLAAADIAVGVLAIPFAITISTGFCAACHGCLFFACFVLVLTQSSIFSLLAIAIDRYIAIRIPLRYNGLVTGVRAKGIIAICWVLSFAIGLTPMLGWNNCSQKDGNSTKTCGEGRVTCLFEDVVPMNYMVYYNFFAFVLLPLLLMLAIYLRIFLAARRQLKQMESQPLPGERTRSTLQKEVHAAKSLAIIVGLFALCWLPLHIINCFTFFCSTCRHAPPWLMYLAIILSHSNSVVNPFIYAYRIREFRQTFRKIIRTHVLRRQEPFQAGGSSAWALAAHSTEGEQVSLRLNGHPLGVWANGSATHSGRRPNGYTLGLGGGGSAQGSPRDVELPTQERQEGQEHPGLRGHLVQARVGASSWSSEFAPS

[2] = molecular target: T1, Adenosine receptor A1 (Rattus norvegicus) (UniProt P25099); assay: Binding affinity for Adenosine A1 receptor in rat cerebral cortex membrane with [3H]-(R)-PIA.; format: cell membranes
T1 sequence (whole entry): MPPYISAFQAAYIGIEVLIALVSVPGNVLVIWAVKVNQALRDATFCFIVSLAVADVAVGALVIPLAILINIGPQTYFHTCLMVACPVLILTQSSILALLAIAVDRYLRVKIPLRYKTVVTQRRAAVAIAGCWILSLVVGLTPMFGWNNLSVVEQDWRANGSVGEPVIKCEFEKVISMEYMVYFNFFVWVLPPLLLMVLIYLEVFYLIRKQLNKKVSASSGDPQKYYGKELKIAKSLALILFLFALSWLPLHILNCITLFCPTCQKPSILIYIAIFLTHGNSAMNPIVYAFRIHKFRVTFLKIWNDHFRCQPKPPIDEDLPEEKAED
Procedure, shortened: (§1)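 Rat cerebral cortex membranes prepared with adenosine deaminase (3 units/mL), preincubated 30 min at 30 °C, with deaminase also present during incubation with [3H]-(R)-PIA. Competitor used at five or more concentrations spanning 3 orders of magnitude.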

[3] = molecular target: Adenosine receptor A2a (Rattus norvegicus) (UniProt P30543); assay: Inhibition of [3H]-CGS- 21680 binding to Adenosine A2A receptor of rat striatal membrane; design: concentration or dose not given beside the values; conditions: concentration not given here
Adenosine receptor A2a = Adenosine receptor A2a (Rattus norvegicus, UniProt P30543); assay: Displacement of [3H]-CGS- 21680 from Adenosine A2A receptor of rat striatal membrane
Adenosine receptor A2a, sequence (P30543 whole entry): as the sequence (P30543 whole entry) above

[4] = molecular target: T1, Adenosine receptor A1 (Rattus norvegicus); assay: Binding affinity for Adenosine A1 receptor of rat cerebral cortex membrane with [3H](R)-PIA.; format: tissue-based; procedure, shortened: as §1
[5] = Relative affinities for rat adenosine A1 and human adenosine A3 receptors
Procedure, shortened: (§2)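 Ratio of Ki values: rat A1 ([3H]-(R)-PIA, rat cortical membranes) over human A3 ([125I]AB-MECA, HEK-293 membranes), each Ki derived by Cheng-Prusoff from competition curves.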

[6] = molecular target: T1, Adenosine receptor A1 (Rattus norvegicus); assay: Binding affinity for Adenosine A1 receptor in rat cerebral cortex membrane with [3H](R)-PIA.; format: cell membranes; conditions: concentration not given here; procedure, shortened: as §1
[7] = Relative binding affinities for rat adenosine A1 and human adenosine A3 receptors; Selectivity ratio; procedure, shortened: as §2

Compound `CCO/C(O)=C1\C(C)=NC(c2ccccc2)=C(C(=O)OCc2ccccc2)C1/C=C/c1ccccc1` (stereo not given) has an Inhibition (at concentration M) [1] of 15% and an Inhibition (at concentration M) [2] of 35%.

With `CCOC(=O)C1=C(c2ccccc2)N=C(C)/C(=C(/O)OCC)C1/C=C/c1ccccc1OC` (stereo not given) the inhibition [3] was 17%.

For `CCOC(=O)C1=C(c2ccccc2)N=C(C)/C(=C(/O)OCC)C1CC` (stereo not given), the pKi (Adenosine receptor A2a) was 4.84.

With `CCOC(=O)c1c(C)nc(-c2ccccc2)c(C(=O)OCC)c1/C=C/c1ccccc1` the pKi (Adenosine receptor A2a) was 5.62.

In the case of `CCOC(=O)C1=C(c2ccccc2)N=C(C)/C(=C(/O)OCc2ccccc2)C1/C=C/c1ccccc1` (stereo not given), the Inhibition (at concentration M) [4] was less than 10%.

With `CCOC(=O)c1c(C)nc(-c2ccccc2)c(C(=O)OCC)c1C` the Selectivity ratio [5] was 1.7.

Compound `CCO/C(O)=C1\C(C)=NC(c2ccccc2)=C(C(=O)OCc2ccccc2)C1/C=C/c1ccc([N+](=O)[O-])cc1` (stereo not given) has an inhibition [3] of less than 10% and an inhibition [6] of 33%.

In the case of `CCOC(=O)C1=C(C)NC(C)=C(C(=O)OC)C1/C=C/c1ccccc1` (stereo not given), the Ratio [7] was 24.

In the case of `CCOC(=O)C1=C(c2ccc(OC)cc2)N=C(C)/C(=C(/O)OCC)C1/C=C/c1ccccc1` (stereo not given), the inhibition [3] was less than 10%.

In the case of `CCOC(=O)C1=C(c2ccoc2)N=C(C)/C(=C(/O)OCC)C1/C=C/c1ccccc1` (stereo not given), the inhibition [3] was 35%.

`CCO/C(O)=C1\C(C)=NC(C)=C(C(=O)OC)C1CC` (stereo not given) gave a pKi (Adenosine receptor A2a) of 5.10.

`CCOC(=O)C1=C(C)N=C(C)/C(=C(/O)OCC)C1/C=C/c1ccccc1` (stereo not given) showed a pKi (Adenosine receptor A2a) of 5.03.

`CCOC(=O)C1=C(c2ccccc2)N=C(C)/C(=C(/O)OCC)C1C#Cc1ccccc1` (stereo not given) gave an Inhibition (at concentration M) [1] of 26%.

In the case of `CCO/C(O)=C1\C(C)=NC(c2ccccc2)=C(C(=O)OCc2ccccc2)C1C#Cc1ccccc1` (stereo not given), the Inhibition (at concentration M) [1] was less than 10%.

Work on `CCOC(=O)C1=C(c2ccc(C)cc2)N=C(C)/C(=C(/O)OCC)C1/C=C/c1ccccc1` (stereo not given) yielded an Inhibition (at concentration M) [1] of 37%.

In the case of `CCOC(=O)C1=C(c2ccccc2)N=C(C)/C(=C(/O)OCc2ccccc2)C1C#Cc1ccccc1` (stereo not given), the Inhibition (at concentration M) [1] was less than 10% and the Inhibition (at concentration M) [2] was 24%.

In the case of `CCOC(=O)C1=C(c2ccc(Cl)cc2)N=C(C)/C(=C(/O)OCC)C1/C=C/c1ccccc1` (stereo not given), the inhibition [3] was 12%.

In the case of `CCOC(=O)C1=C(c2ccccc2)N=C(C)/C(=C(/O)OCC)C1/C=C/c1ccccc1[N+](=O)[O-]` (stereo not given), the inhibition [3] was less than 10%.

For `CCOC(=O)C1=C(c2ccccc2)N=C(C)/C(=C(/O)OCC)C1/C=C/c1ccc([N+](=O)[O-])cc1` (stereo not given), the inhibition [3] was 33%.

`CCOC(=O)C1=C(C)NC(C)=C(C(=O)OCc2ccccc2)C1/C=C/c1ccccc1` (stereo not given) showed an inhibition [3] of 14%.

`CCOC(=O)c1c(C)nc(-c2ccccc2)c(C(=O)OCc2ccccc2)c1C#Cc1ccccc1` gave an inhibition [3] of 43% and a Ratio [7] of 4.2.

Work on `CCOC(=O)C1=C(c2ccccc2)N=C(C)/C(=C(/O)OCc2ccccc2)C1/C=C/c1ccc([N+](=O)[O-])cc1` (stereo not given) yielded an inhibition [3] of less than 10% and an inhibition [6] of less than 10%.

Work on `CCOC(=O)C1=C(c2ccccc2)N=C(C)/C(=C(/O)OCC)C1C=C(c1ccccc1)c1ccccc1` (stereo not given) yielded an Inhibition (at concentration M) [1] of 12%.

For `CCO/C(O)=C1\C(C)=NC(c2ccccc2)=C(C(=O)OCc2ccccc2)C1C` (stereo not given), the pKi (Adenosine receptor A2a) was 5.50.

For `CCOC(=O)C1=C(c2ccsc2)N=C(C)/C(=C(/O)OCC)C1/C=C/c1ccccc1` (stereo not given), the inhibition [3] was less than 10%.
